Assay results collected from several papers.
Lines come from different studies, so protocols differ.
Target: Dual specificity protein kinase TTK (TTK, Homo sapiens, UniProt P33981)
Sequence (P33981 1-857, as in one of the studies): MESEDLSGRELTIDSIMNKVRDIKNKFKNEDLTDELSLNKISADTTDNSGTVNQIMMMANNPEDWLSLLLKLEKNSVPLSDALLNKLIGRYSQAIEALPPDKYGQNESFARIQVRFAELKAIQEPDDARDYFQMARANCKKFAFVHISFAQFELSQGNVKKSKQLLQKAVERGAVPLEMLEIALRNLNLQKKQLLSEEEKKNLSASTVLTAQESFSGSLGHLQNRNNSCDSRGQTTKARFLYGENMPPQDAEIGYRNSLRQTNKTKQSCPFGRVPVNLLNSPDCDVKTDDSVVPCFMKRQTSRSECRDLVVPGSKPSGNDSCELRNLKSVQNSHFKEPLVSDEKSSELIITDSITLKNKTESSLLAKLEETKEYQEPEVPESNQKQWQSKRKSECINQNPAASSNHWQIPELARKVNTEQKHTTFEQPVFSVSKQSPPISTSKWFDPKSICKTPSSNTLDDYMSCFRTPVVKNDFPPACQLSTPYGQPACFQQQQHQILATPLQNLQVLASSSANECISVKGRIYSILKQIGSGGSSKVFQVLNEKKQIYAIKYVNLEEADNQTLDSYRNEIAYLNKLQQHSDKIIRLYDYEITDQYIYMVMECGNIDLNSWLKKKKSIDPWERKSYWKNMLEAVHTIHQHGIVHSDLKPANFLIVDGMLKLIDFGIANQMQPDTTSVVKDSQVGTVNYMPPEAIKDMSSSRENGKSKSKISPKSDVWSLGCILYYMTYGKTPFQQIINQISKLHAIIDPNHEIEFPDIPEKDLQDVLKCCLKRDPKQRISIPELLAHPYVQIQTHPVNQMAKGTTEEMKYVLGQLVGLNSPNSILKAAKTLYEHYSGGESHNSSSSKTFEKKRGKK

Nc1nc(Nc2ccc(S(N)(=O)=O)cc2)nn1C(=O)c1c(F)cccc1F  remaining signal (cell-free assay; 0.5 µM): 77.5%
CCCOc1ccc([C@H]2[C@H](C(=O)O)[C@@H](c3ccc4c(c3)OCO4)CN2CC(=O)Nc2c(CC)cccc2CC)cc1  remaining binding (cell-free assay, competition with immobilised ligand; 1 µM): 94%
CCN(CC)CCNC(=O)c1c(C)[nH]c(/C=C2\C(=O)Nc3ccc(F)cc32)c1C  remaining signal (cell-free assay; 0.5 µM): 68%
CN(C(=O)c1ccccc1)c1cc(N(C)c2ccc3c(c2)CCc2ccc(C(=O)NCCN4CCOCC4)cc2C3=O)ccc1F  remaining binding (cell-free assay, competition with immobilised ligand; 1 µM): 87%
COc1cc(Cl)c(C(=O)N[C@@H](CN[C@H]2CC[C@@H](N)CC2)Cc2ccc(C#N)cc2)cc1-c1ccc(CN[C@H](C)c2ccc(C)cc2)o1  remaining activity (enzyme activity, inhibitor; 1 µM): 95%
Oc1cccc(-c2nc(N3CCOCC3)c3oc4ncccc4c3n2)c1  remaining signal (cell-free assay; 0.5 µM): 93.3%
CCN1CCC2(CC1)NC(=O)c1c(c3ccc(Cl)c(Cl)c3n1C)C2C#N (racemic)  ΔTm (thermal stability, DSF; 10 µM): 0.6 °C
Cc1ccc(C(=O)NCc2ccsc2)cc1C#Cc1cn(C(C)C)c2ncnc(N)c12  activity vs control (enzyme activity, inhibitor; 1 µM): 93%
Cn1c2c(c3ccc(Cl)c(Cl)c31)C(C#N)C1(CCCCC1)NC2=O (racemic)  ΔTm (thermal stability, DSF; 10 µM): 0.7 °C
Cc1nccc(COC(=O)N2C[C@@H]3[C@@H](CNC(=O)c4ccc5[nH]nnc5c4)[C@@H]3C2)n1  remaining binding (cell-free assay, competition with immobilised ligand; 1 µM): 89%
Cn1c2c(c3ccc(Cl)c(Cl)c31)C(C#N)C1(CCN(C(=O)OC(C)(C)C)CC1)NC2=O (racemic)  ΔTm (thermal stability, DSF; 10 µM): 0 °C
CN1CC(Oc2cnc(C#N)cc2-c2ccn3nc(NC(=O)C4CC4)cc3c2)C1  inhibition (enzyme activity, inhibitor; 1 µM): 12%
CCS(=O)(=O)c1cc2cc(C[C@](O)(CC(C)(C)c3ccc(F)cc3C(N)=O)C(F)(F)F)[nH]c2cn1  remaining binding (cell-free assay, competition with immobilised ligand; 1 µM): 99%
Oc1cccc(-c2nc(N3CCOCC3)c3oc4ncccc4c3n2)c1  remaining activity (enzyme activity, inhibitor; 10 µM): 66%
O=C(Nc1cccnn1)N1CCC(=Cc2cccc(Oc3ccc(C(F)(F)F)cn3)c2)CC1  remaining binding (cell-free assay, competition with immobilised ligand; 1 µM): 100%
COc1cc(/C=C/C(=O)CC(=O)/C=C/c2ccc(O)c(OC)c2)ccc1O  activity vs control (enzyme activity, inhibitor; 1 µM): 51%
FC(F)(F)Oc1cccc(-c2cnc3ccc(-c4ccncc4)nn23)c1  activity vs control (enzyme activity, inhibitor, radiometric; 5 µM): 67%
COc1cc(Nc2cnc(C#N)c(O[C@H](C)CN(C)C)n2)ncc1-c1cnn(C)c1  remaining activity (enzyme activity, inhibitor, radiometric; 10 µM): 74%
FC(F)(F)c1ccc2c(c1)nc(-c1cccnc1)n2C1CC1  remaining binding (cell-free assay, competition with immobilised ligand; 1 µM): 100%
C#Cc1cccc(Nc2ncnc3cc(OCCOC)c(OCCOC)cc23)c1  remaining signal (cell-free assay; 0.5 µM): 91.8%
O=C(NS(=O)(=O)c1ccc(NCC2CCOCC2)c([N+](=O)[O-])c1)c1ccc(N2CCN(Cc3ccc(C(F)(F)F)cc3-c3ccc(Cl)cc3)CC2)cc1Oc1cnc2[nH]ccc2c1  remaining binding (cell-free assay, competition with immobilised ligand; 1 µM): 100%
CC(C)(C)c1nc2c(s1)c1nc(N)ncc1c1ccc(NS(=O)(=O)c3c(F)cccc3F)c(F)c12  remaining activity (enzyme activity, inhibitor, radiometric; 1 µM): 90%
